Columns and labels:
[1] = Inhibition of Influenza B virus (B/Yokohama/UT2203/2005)) neuraminidase N294S mutant after 30 mins by fluorescence analysis
Summary of the method: (§1)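 Virus NA source was mixed with compound in 32.5 mM MES-NaOH pH 6.5 with 4 mM CaCl2 and preincubated 10 min at room temperature. Reaction ran 30 min at room temperature with 100 μM (final) 4-MU-NANA. Fluorescence was read at ex 360/em 460 nm, in triplicate. IC50 came from linear regression of residual activity against log concentration, using concentrations giving 10–90% residual activity.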

[2] = Inhibition of Influenza B virus (B/Yokohama/UT3318/2005)) neuraminidase N294S mutant after 30 mins by fluorescence analysis; summary of the method: as §1

Question: For `CO[C@@H]([C@@H]1OC(C(=O)O)=C[C@H](NC(=N)N)[C@H]1NC(C)=O)[C@H](O)CO` [LANINAMIVIR], which IC50 [1] is on record?
Answer: 48.9 nM

Question: What about the IC50 [2] of the same compound?
Answer: 30.2 nM

Question: What does the source list for `CC(=O)N[C@H]1[C@H]([C@H](O)[C@H](O)CO)OC(C(=O)O)=C[C@@H]1NC(=N)N` [ZANAMIVIR]?
Answer: IC50 [1]: 33.6 nM; IC50 [2]: 20 nM
